Data reported in publication PMC6959540 (Nuclear medicine and biology, 2012).

Experiments:
[1] = Distribution coefficient n-octanol/phosphate buffer pH 7.4; format: physicochemical; conditions: 1-octanol / 0.025 M phosphate buffer pH 7.4
Method in brief: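 HPLC-purified radiotracer (~37 MBq/mL in saline) was added to equal volumes of n-octanol and 0.025 M sodium phosphate buffer pH 7.4 (n=8). Tubes were vortexed for 1 min at room temperature and centrifuged at 3000 rpm for 10 min. Phase aliquots were weighed and gamma-counted. D was calculated as cpm/mL octanol over cpm/mL buffer, with volumes derived from mass and phase density.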

[2] = Biodistribution in control NMRI mice; format: in vivo; conditions: for % ID / % ID/g: control mice i.v.
Method in brief: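 Male NMRI mice (32–43 g) under pentobarbital (60 mg/kg i.p.) or isoflurane (2% in oxygen) received about 9.25 MBq of radiotracer in saline via a lateral tail vein. They were decapitated at 2, 10 or 60 min p.i. (n=4 per time point). Organs and blood were dissected, weighed and gamma-counted. %ID was organ cpm over total recovered cpm. Blood mass was taken as 7% of body mass.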

[3] = tested on: TRPV1 receptor; assay: Biodistribution in NMRI mice pretreated with BCTC or SB366791; format: in vivo; conditions: 60 min p.i.
Method in brief: (§1)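 Male NMRI mice (32–43 g), either pretreated s.c. 1 h before tracer or TRPV1−/−. Tracer was diluted in saline (<10% ethanol) and ~9.25 MBq given via lateral tail vein under pentobarbital (60 mg/kg i.p.) or isoflurane (2% in O2). Mice were decapitated at 2, 10 or 60 min (n=4 per time point). Tissues and blood were weighed and gamma-counted, and trigeminal nerve-to-blood activity ratios calculated. Values are mean ± SEM.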

[4] = tested on: TRPV1 receptor; assay: Biodistribution in TRPV1^-/- mice; format: in vivo; conditions: 60 min p.i.
Method in brief: as §1

[5] = Plasma radiometabolites in mice; format: in vivo; conditions: mouse plasma
[6] = Brain radiometabolites in mice; format: in vivo; conditions: mouse brain
[7] = biological target: T1, hTRPV1 (Homo sapiens, UniProt Q8NER1); assay: [^3H]RTX competition binding on CHO cells transfected with hTRPV1; conditions: read-out: binding affinity (Kd), [^3H]RTX as radioligand
Method in brief: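 Stable Tet-Off CHO cells expressing human TRPV1 were induced 48 h in tetracycline-free medium, harvested and pelleted. Assay mix: DPBS with Ca2+/Mg2+, BSA 0.25 mg/mL, [3H]RTX 100 pM and varying competitor concentrations; 100 nM unlabelled RTX defined nonspecific binding. Incubation 60 min at 37 °C, ice-cooled, glycoprotein added, membranes pelleted by centrifugation. Pellets and supernatant were scintillation-counted and Ki fitted with the Hill equation.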

[8] = biological target: T2, rTRPV1 (Rattus norvegicus, UniProt O35433); assay: [^3H]RTX competition binding on CHO cells transfected with rTRPV1; conditions: read-out: binding affinity (Kd), [^3H]RTX as radioligand
Method in brief: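 A stable Tet-Off CHO line with rat TRPV1 was induced for 48 h in tetracycline-free medium, harvested and pelleted, and pellets were stored at −20 °C. Binding used [3H]RTX (100 pM) plus graded competitor in DPBS with Ca2+/Mg2+ and BSA (0.25 mg/mL), at 37 °C for 60 min. Nonspecific binding was set with 100 nM unlabelled RTX. Membranes were pelleted after glycoprotein addition and scintillation-counted. Parameters came from Hill equation fits.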

[9] = biological target: T1, hTRPV1; assay: ^45Ca^2+ uptake in CHO-hTRPV1 cells; format: cell-based
Method in brief: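 Tet-Off CHO-hTRPV1 cells at 50–70% confluency were induced 48 h without tetracycline. Assay medium was DMEM with BSA 0.25 mg/mL, 45Ca2+ 37 kBq/mL and increasing ligand concentrations. Antagonism wells also held capsaicin 75 nM; full-agonist reference was capsaicin 300 nM. After 5 min at 37 °C, cells were washed, lysed in RIPA buffer and scintillation-counted. Each point is the mean of four wells, fitted with the Hill equation.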

[10] = biological target: T2, rTRPV1; assay: ^45Ca^2+ uptake in CHO-rTRPV1 cells; format: cell-based
Method in brief: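 CHO-rTRPV1 cells (Tet-Off) were induced for about 48 h without tetracycline. They were then exposed for 5 min at 37 °C to DMEM containing BSA (0.25 mg/mL), 45Ca2+ (37 kBq/mL) and increasing test compound. Agonism was referenced to 300 nM capsaicin, and antagonism was tested against 75 nM capsaicin. Cells were washed, lysed in RIPA buffer and scintillation-counted. Each point was the mean of four wells, fitted to the Hill equation.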

[11] = biological target: T1, hTRPV1; conditions: read-out: IC50 reported for hTRPV1; cited from earlier work
[12] = control mice, pentobarbital, i.v.
[13] = read-out: antagonist activity (Ki), capsaicin 75 nM

T2 sequence (O35433 whole entry): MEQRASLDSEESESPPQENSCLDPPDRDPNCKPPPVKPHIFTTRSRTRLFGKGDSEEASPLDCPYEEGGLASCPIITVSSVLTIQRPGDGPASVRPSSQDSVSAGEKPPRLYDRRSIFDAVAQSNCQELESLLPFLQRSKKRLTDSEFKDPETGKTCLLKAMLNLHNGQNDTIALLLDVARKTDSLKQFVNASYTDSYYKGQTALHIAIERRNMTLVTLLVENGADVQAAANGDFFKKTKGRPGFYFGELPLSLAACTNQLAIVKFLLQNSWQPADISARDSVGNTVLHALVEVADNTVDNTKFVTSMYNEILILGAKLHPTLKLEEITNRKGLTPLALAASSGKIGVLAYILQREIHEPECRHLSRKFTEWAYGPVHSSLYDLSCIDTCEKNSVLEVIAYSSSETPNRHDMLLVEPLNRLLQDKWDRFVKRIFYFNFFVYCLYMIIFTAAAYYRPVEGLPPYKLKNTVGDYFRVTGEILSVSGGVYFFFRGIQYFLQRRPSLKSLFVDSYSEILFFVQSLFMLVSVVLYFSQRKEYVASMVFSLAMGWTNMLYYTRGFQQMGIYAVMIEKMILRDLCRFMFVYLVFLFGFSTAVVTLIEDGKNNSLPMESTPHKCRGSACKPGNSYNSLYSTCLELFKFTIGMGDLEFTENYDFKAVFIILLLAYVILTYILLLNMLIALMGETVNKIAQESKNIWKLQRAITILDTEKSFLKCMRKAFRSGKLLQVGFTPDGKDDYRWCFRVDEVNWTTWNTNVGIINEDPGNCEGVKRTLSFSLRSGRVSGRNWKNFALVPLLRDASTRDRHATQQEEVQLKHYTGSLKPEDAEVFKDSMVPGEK
T1 sequence (Q8NER1 whole entry): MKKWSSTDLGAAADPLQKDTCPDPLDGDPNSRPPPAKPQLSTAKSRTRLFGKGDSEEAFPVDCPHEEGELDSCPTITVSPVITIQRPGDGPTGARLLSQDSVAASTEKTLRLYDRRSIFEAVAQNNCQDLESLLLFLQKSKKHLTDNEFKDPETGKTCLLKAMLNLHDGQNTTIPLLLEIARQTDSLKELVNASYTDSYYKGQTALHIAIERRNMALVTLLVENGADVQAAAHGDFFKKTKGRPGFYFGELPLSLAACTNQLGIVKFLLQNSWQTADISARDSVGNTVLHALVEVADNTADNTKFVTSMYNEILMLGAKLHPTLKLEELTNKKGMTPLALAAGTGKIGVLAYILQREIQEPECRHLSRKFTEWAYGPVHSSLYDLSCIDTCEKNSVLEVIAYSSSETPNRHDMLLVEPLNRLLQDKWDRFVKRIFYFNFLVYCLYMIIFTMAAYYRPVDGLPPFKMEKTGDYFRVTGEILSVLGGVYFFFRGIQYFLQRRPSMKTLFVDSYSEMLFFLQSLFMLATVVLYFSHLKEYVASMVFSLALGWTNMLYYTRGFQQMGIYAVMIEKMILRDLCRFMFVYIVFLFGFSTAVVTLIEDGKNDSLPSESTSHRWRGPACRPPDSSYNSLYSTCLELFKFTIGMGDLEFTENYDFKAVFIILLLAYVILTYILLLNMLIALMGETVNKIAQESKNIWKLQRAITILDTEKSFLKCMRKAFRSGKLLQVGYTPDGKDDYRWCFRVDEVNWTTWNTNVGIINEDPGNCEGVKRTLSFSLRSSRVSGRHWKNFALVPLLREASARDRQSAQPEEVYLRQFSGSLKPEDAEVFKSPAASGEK

[11CH3]Oc1cccc(NC(=O)/C=C/c2ccc(Cl)cc2)c1 [[^11C]SB366791]
log D [1]: 3.5±0.1
% ID ([2]; Bladder+urine, 2 min p.i.): 0.2±0.1 % ID
% ID ([2]; Bladder+urine, 10 min p.i.): 8.0±2.5 % ID
% ID ([2]; Bladder+urine, 60 min p.i.): 25.9±12.0 % ID
% ID ([2]; Blood, 2 min p.i.): 9.9±1.0 % ID
% ID/g ([2]; Blood, 2 min p.i.): 3.6±0.4 % ID/g
% ID ([2]; Blood, 10 min p.i.): 6.9±0.5 % ID
% ID/g ([2]; Blood, 10 min p.i.): 2.6±0.2 % ID/g
% ID ([2]; Blood, 60 min p.i.): 2.3±0.2 % ID
% ID/g ([2]; Blood, 60 min p.i.): 0.8±0.1 % ID/g
% ID/g ([2]; Bone, 2 min p.i.): 1.5±0.2 % ID/g
% ID/g ([2]; Bone, 10 min p.i.): 1.2±0.4 % ID/g
% ID/g ([2]; Bone, 60 min p.i.): 0.9±0.2 % ID/g
% ID ([2]; Carcass, 2 min p.i.): 44.5±3.6 % ID
% ID ([2]; Carcass, 10 min p.i.): 48.6±2.2 % ID
% ID ([2]; Carcass, 60 min p.i.): 19.3±3.3 % ID
% ID ([2]; Cerebellum, 2 min p.i.): 0.4±0.1 % ID
% ID/g ([2]; Cerebellum, 2 min p.i.): 3.9±0.4 % ID/g
% ID ([2]; Cerebellum, 10 min p.i.): 0.1±0.0 % ID
% ID/g ([2]; Cerebellum, 10 min p.i.): 1.1±0.1 % ID/g
% ID ([2]; Cerebellum, 60 min p.i.): 0.0±0.0 % ID
% ID/g ([2]; Cerebellum, 60 min p.i.): 0.3±0.1 % ID/g
% ID ([2]; Cerebrum, 2 min p.i.): 1.2±0.2 % ID
% ID/g ([2]; Cerebrum, 2 min p.i.): 3.7±0.5 % ID/g
% ID ([2]; Cerebrum, 10 min p.i.): 0.4±0.0 % ID
% ID/g ([2]; Cerebrum, 10 min p.i.): 1.2±0.1 % ID/g
% ID ([2]; Cerebrum, 60 min p.i.): 0.1±0.0 % ID
% ID/g ([2]; Cerebrum, 60 min p.i.): 0.3±0.0 % ID/g
% ID ([2]; Heart, 2 min p.i.): 0.9±0.1 % ID
% ID/g ([2]; Heart, 2 min p.i.): 5.0±1.0 % ID/g
% ID ([2]; Heart, 10 min p.i.): 0.3±0.1 % ID
% ID/g ([2]; Heart, 10 min p.i.): 1.8±0.2 % ID/g
% ID ([2]; Heart, 60 min p.i.): 0.1±0.0 % ID
% ID/g ([2]; Heart, 60 min p.i.): 0.6±0.0 % ID/g
% ID ([2]; Intestines, 2 min p.i.): 8.9±0.6 % ID
% ID ([2]; Intestines, 10 min p.i.): 13.0±1.5 % ID
% ID ([2]; Intestines, 60 min p.i.): 33.8±6.2 % ID
% ID ([2]; Kidneys, 2 min p.i.): 4.5±0.2 % ID
% ID/g ([2]; Kidneys, 2 min p.i.): 7.1±0.8 % ID/g
% ID ([2]; Kidneys, 10 min p.i.): 5.0±1.0 % ID
% ID/g ([2]; Kidneys, 10 min p.i.): 7.9±1.2 % ID/g
% ID ([2]; Kidneys, 60 min p.i.): 1.9±0.4 % ID
% ID/g ([2]; Kidneys, 60 min p.i.): 2.8±0.5 % ID/g
% ID ([2]; Liver, 2 min p.i.): 28.6±2.5 % ID
% ID/g ([2]; Liver, 2 min p.i.): 14.2±2.5 % ID/g
% ID ([2]; Liver, 10 min p.i.): 16.1±1.6 % ID
% ID/g ([2]; Liver, 10 min p.i.): 8.7±1.0 % ID/g
% ID ([2]; Liver, 60 min p.i.): 8.9±3.2 % ID
% ID/g ([2]; Liver, 60 min p.i.): 4.6±2.1 % ID/g
% ID ([2]; Lungs, 2 min p.i.): 1.5±0.4 % ID
% ID/g ([2]; Lungs, 2 min p.i.): 4.5±0.3 % ID/g
% ID ([2]; Lungs, 10 min p.i.): 0.9±0.2 % ID
% ID/g ([2]; Lungs, 10 min p.i.): 2.7±0.1 % ID/g
% ID ([2]; Lungs, 60 min p.i.): 0.5±0.2 % ID
% ID/g ([2]; Lungs, 60 min p.i.): 1.6±1.0 % ID/g
% ID/g ([2]; Muscle, 2 min p.i.): 1.2±0.3 % ID/g
% ID/g ([2]; Muscle, 10 min p.i.): 1.3±0.2 % ID/g
% ID/g ([2]; Muscle, 60 min p.i.): 0.4±0.1 % ID/g
% ID ([2]; Pancreas, 2 min p.i.): 1.1±0.1 % ID
% ID/g ([2]; Pancreas, 2 min p.i.): 5.4±0.9 % ID/g
% ID ([2]; Pancreas, 10 min p.i.): 0.6±0.1 % ID
% ID/g ([2]; Pancreas, 10 min p.i.): 2.7±0.2 % ID/g
% ID ([2]; Pancreas, 60 min p.i.): 0.5±0.2 % ID
% ID/g ([2]; Pancreas, 60 min p.i.): 2.0±0.5 % ID/g
% ID/g ([2]; Skin, 2 min p.i.): 1.3±0.1 % ID/g
% ID/g ([2]; Skin, 10 min p.i.): 2.4±0.3 % ID/g
% ID/g ([2]; Skin, 60 min p.i.): 1.1±0.3 % ID/g
% ID ([2]; Spleen, 2 min p.i.): 0.6±0.2 % ID
% ID/g ([2]; Spleen, 2 min p.i.): 4.0±0.8 % ID/g
% ID ([2]; Spleen, 10 min p.i.): 0.2±0.0 % ID
% ID/g ([2]; Spleen, 10 min p.i.): 2.0±0.2 % ID/g
% ID ([2]; Spleen, 60 min p.i.): 0.2±0.0 % ID
% ID/g ([2]; Spleen, 60 min p.i.): 1.4±0.3 % ID/g
% ID ([2]; Stomach, 2 min p.i.): 1.4±0.2 % ID
% ID ([2]; Stomach, 10 min p.i.): 2.0±0.7 % ID
% ID ([2]; Stomach, 60 min p.i.): 1.8±0.7 % ID
% ID ([2]; Trigeminal nerve, 2 min p.i.): 0.02±0.00 % ID
% ID/g ([2]; Trigeminal nerve, 2 min p.i.): 4.2±0.4 % ID/g
% ID ([2]; Trigeminal nerve, 10 min p.i.): 0.01±0.00 % ID
% ID/g ([2]; Trigeminal nerve, 10 min p.i.): 3.4±0.2 % ID/g
% ID ([2]; Trigeminal nerve, 60 min p.i.): 0.01±0.00 % ID
% ID/g ([2]; Trigeminal nerve, 60 min p.i.): 2.9±0.7 % ID/g
total brain uptake ([2]; control mice, 2 min after injection): 1.6 % ID
total brain uptake ([2]; control mice, 60 min p.i.): 0.1 % ID
SUV in trigeminal nerve, isoflurane versus pentobarbital anaesthesia ([2]; control mice, isoflurane 2% in oxygen compared with pentobarbital 60 mg/kg i.p.): remarkable lower
blood 2 min/60 min ratio [2, 12]: 4.3
trigeminal nerve 2 min/60 min ratio [2, 12]: 1.5
trigeminal nerve-to-blood activity ratio ([3]; mice pretreated with BCTC 10 mg/kg s.c. 1 h before tracer): 1.0
trigeminal nerve-to-blood activity ratio ([3]; mice pretreated with SB366791 10 mg/kg s.c. 1 h before tracer): 1.3
trigeminal nerve-to-blood activity ratio [4]: 0.8
intact tracer in plasma, of recovered radioactivity ([5]; 2 min after i.v. injection): 52.0±3.0%
radiometabolites in plasma ([5]; 2 min p.i.): 48.0%±3.0
radiometabolites in plasma ([5]; 10 min p.i.): 82.4%±1.9
intact tracer in brain, of total recovered radioactivity ([6]; 2 min after injection): 85.6%±3.7
intact tracer in brain, of total recovered radioactivity ([6]; 10 min after injection): 67.2%±0.7

COc1cccc(NC(=O)/C=C/c2ccc(Cl)cc2)c1 [SB366791, N-(3-methoxyphenyl)-4-chlorocinnamide]
Kd [7]: 280 ± 56 nM
Kd [8]: 780 ± 140 nM
agonist effects ([9]; agonism assay): No agonist effects were observed
Ki [9, 13]: 197 ± 17 nM
agonist effects ([10]; agonism assay): No agonist effects were observed
Ki [10, 13]: 334 ± 17 nM
IC50 [11]: 5.7 nM
